Compounds with a hit are over-represented: about 3% of the library has one in this group of screens.
T cruzi inh: inhibitors of intracellular T. cruzi growth, primary screen, luminescence, NIH3T3 host cells; AID 1885, 2009; 300,000 compounds, 1.4% hits; T. cruzi beta-gal in NIH3T3, 90 h; inhibition, % (concentration not given with the values);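 active = mean inhibition across valid replicates above about 55%, limit read from the data; inconclusive = mean below that limit but half or more replicates reach it; inactive = mean below it, under half of replicates reach it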;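 note: signal also drops with host cell toxicity which is not excluded here; 0% = plate median of DMSO wells and 100% = zero luminescence signal; higher percent means less beta-gal luminescence so fewer parasites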
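Assay system: NIH/3T3 host cells with β-galactosidase reporter T. cruzi; input: 5,000 host fibroblasts per well; compound: single 50 nL compound addition per well in DMSO; timing: ≥90 h infection period, 3 h prior cell attachment; measured by: GalScreen β-gal luminescence, detergent lysis, 60 min; evaluation: percent inhibition of parasite-derived β-gal signal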
HIF activator: HIF pathway transcriptional activators, primary screen, cell-based, U2OS HRE-luciferase, luminescence; U2OS HRE-luciferase reporter; normalized: DMSO 0%, desferrioxamine 100%; 300,000 compounds, 0.32% hits; activation, % at 7.5 µM (by protocol); AID 1910, 2009;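 active = mean activation of at least 10% of the iron chelator positive control signal, with at least half of replicates also reaching 10%; inconclusive = mean and replicate majority disagree about reaching 10%; inactive = mean and most replicates under 10%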
AI-2 QS mod: Vibrio harveyi AI-2 quorum sensing modulators, primary screen, JMH597 strain, luminescence/OD600 ratio | Vibrio harveyi JMH597 AI-2 luminescence/OD600 ratio, 9 h; hits give low values; strain lacks LuxN and CqsS sensors; 0 = neutral-control median | activity change, % at 7.5 µM | 300,000 compounds, 0.4% hits | AID 2094, 2009; in the data active = activity change below about -75%, passing the limit was not always enough; inconclusive = no clear call, values can overlap the other calls;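 note: luminescence divided by OD600 gain over 9 h not by final OD600 alone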
NRP1-CendR mod: modulators of CendR peptide binding to NRP-1, primary screen, biochemical, fluorescence polarization, uHTS; inhibition, % at 25 µM; FAM-RPARPAR peptide binding to NRP-1; AID 602438, 2012; Neuropilin-1 (Homo sapiens), O14786; 360,000 compounds, 0.85% hits;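 active = inhibition or corrected inhibition above about 18%, plus a signal ratio from 0.5 to 1.5, limit read from the data, passing the limit was not always enough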
Target sequence (O14786 whole entry, looked up): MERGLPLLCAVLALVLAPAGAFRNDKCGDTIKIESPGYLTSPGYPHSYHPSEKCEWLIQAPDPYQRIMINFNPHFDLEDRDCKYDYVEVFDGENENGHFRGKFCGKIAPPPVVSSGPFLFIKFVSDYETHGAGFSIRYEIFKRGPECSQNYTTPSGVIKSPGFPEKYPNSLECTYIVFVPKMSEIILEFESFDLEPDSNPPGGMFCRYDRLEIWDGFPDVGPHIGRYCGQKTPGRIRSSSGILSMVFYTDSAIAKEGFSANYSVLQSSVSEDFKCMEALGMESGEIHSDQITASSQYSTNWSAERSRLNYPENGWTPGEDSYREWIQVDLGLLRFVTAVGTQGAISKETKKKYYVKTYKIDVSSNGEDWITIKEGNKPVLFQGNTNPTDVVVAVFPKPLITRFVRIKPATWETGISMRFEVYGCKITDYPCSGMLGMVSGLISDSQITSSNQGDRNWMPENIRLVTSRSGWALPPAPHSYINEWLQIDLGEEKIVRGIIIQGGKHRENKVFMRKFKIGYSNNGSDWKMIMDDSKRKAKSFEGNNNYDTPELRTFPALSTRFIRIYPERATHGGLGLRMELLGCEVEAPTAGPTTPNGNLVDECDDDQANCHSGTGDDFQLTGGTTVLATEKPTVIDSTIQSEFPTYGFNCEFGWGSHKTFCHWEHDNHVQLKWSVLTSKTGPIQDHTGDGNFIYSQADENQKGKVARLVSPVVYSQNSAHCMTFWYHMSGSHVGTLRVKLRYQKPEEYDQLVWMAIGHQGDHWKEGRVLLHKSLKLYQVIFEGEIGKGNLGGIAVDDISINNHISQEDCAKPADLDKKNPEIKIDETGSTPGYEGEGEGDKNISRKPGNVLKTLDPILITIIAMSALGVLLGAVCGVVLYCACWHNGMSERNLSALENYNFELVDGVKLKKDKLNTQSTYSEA
V-ATPase pH: regulators of yeast V-ATPase proton pumping, primary screen, pHLuorin cytosolic pH fluorescence | AID 504577, 2011 | 350,000 compounds, 0.37% hits | S. cerevisiae | response, % at 10 µM; in the data active = response mostly above about 7.3%, no sharp cut-off; inactive = mostly below about 5.4%; note: actives read high
CR mimetic SO: reduction of superoxide in aged yeast, primary screen, HTS; S. cerevisiae aged cells, superoxide DHE fluorescence; hits give low values; 330,000 compounds, 0.18% hits; superoxide response (% of plate mean), % at 10 µM;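 active = superoxide response under a set limit, about three screen SD below normal, cut at about 65% in these data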;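 note: yeast aged for seven days with compound at 30 °C before DHE staining; 100% = average MFI of all compound-treated wells on the plate with controls excluded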
The depositor's hits bear a star; ? = inconclusive; · = not tested or not shown.

SMILES	T cruzi inh	HIF activator	AI-2 QS mod	NRP1-CendR mod	V-ATPase pH	CR mimetic SO
COc1ccc(CCNC(=O)CCn2c(=O)[nH]c3cc(OC)c(OC)cc3c2=O)cc1OC	-18.7	-0.5	-1.5	10.9	4.1	99.9
CCOc1cc(CNCc2ccccc2)ccc1OCc1ccc(Cl)cc1	55.3*	-22.5	25.1	8.8	0.3	114.9
CC1(C)CC(=O)C(CC2CCCCC2=O)C(=O)C1 (centres undefined)	-12.6	-0.2	6.2	2.4	-0.3	103.2
O=C1N/C(=C/c2cccn2-c2ccc(F)cc2)C(=O)N1Cc1ccccc1F	17.2	-0.5	15.0	42.9*	3.3	123.0
O=C(Cc1ccc([N+](=O)[O-])cc1)Nc1cccc(C(=O)N2CCCCC2)c1	·	·	·	25.6*	-2.2	92.2
COc1ccc(CCN(C)CC(=O)Nc2c(C)cc(C)cc2C)cc1OC	61.3*	0.3	10.3	-1.2	1.3	98.0
COc1ccc(C(CCN)c2ccc3c(c2)OCO3)cc1 (centres undefined)	60.3*	0.2	8.4	-2.6	0.7	94.1
CC(=O)Nc1ccc2nc(-c3ccc(Br)o3)[nH]c2c1	-1.8	2.7	20.5	3.5	-0.3	110.4
N/C(CC(=O)Nc1ccc(F)cc1)=N\O	-12.5	-0.1	23.1	-5.4	-2.6	112.4
COc1ccccc1NC(=O)CCc1nc(-c2ccccc2F)no1	-9.8	0.8	26.0	-13.1	1.1	95.5
CCOC(=O)c1c(NC(=O)/C=C/C(=O)O)sc(C)c1-c1ccc(C(C)(C)C)cc1	56.6*	-3.7	12.7	-92.7	0.4	116.6
Cc1cccc(C(=O)NC2CCN(C(=S)NCc3ccco3)CC2)c1	-13.3	-0.5	30.0	18.2	-3.6	89.4
CC(C)C1(C2CCCC2)NC(=O)NC1=O (centres undefined)	·	·	·	1.7	0.5	·
CCC(C)NC(=O)CSc1nnc(-c2ccncc2)n1-c1ccc(OC)cc1 (centres undefined)	10.9	-0.4	1.7	3.0	1.0	117.6
COc1ccc(-n2c3c(cc(C(=O)NCC(=O)c4ccccc4)c2=O)C(=O)CC(C)(C)C3)cc1	20.3	0.2	22.7	0.9	2.4	109.5
CC1=C(C(=O)OCC2CCCO2)C(c2ccccc2)NC(=O)N1 (centres undefined)	-2.6	0.1	12.2	28.0*	-0.8	88.7
O=S1(=O)C=C(Sc2nc3cc(Cl)ccc3o2)c2ccccc21	65.0*	-7.6	-48.2	-5.1	3.5	100.9
CC(C)(C)C(=O)Cn1ncc(Cl)c(Cl)c1=O	-4.1	0.6	18.6	-0.2	1.4	·
CC(=O)c1ccc(S(=O)(=O)Nc2ccccc2C(=O)NC2CC2)cc1	·	·	·	7.7	·	87.1
Cc1ccc(-n2nc(C(=O)NCc3ccco3)c3c4ccccc4n(C)c3c2=O)cc1	12.1	0.2	-12.1	7.9	2.4	98.7
O=C(COc1ccccc1)Nc1ccc(S(=O)(=O)Nc2ccccn2)cc1	-8.1	-0.7	-61.7	8.5	0.1	87.2
O=C(COc1ccccc1/C=C1\SC(=O)NC1=O)Nc1ccc(F)cc1	21.2	0.0	28.5	-36.9	6.0	92.3
O=C(N[C@@H]1CCC(=O)N(CC[C@H](Sc2ccc(Br)cc2)c2ccccc2)CC1)OCc1ccccc1	·	·	·	20.0*	-1.0	87.5
CCC(=O)Nc1ccc(C(=O)OCc2ccccc2Cl)cc1	60.7*	1.2	2.7	2.4	-0.9	94.7
Cc1ccc(S(=O)(=O)c2ccccc2)cc1S	62.3*	-0.2	5.1	·	·	89.1
SMILES	T cruzi inh	HIF activator	AI-2 QS mod	NRP1-CendR mod	V-ATPase pH	CR mimetic SO
Cc1cccc(-n2ncc3c(N4CC(C)CC(C)C4)ncnc32)c1 (centres undefined)	13.9	4.1	26.5	2.7	6.1	92.0
COc1cc(C(=O)OCC(=O)Nc2c(F)c(F)c(F)c(F)c2F)cc(OC)c1OC	-6.2	-0.2	22.1	21.1*	1.3	110.9
CC(C)Cc1ccc(CN2CCCC(NC(=O)c3nn(C)c(=O)c4ccccc34)C2)cc1 (centres undefined)	60.4*	-0.1	13.9	5.8	2.9	·
COc1ccc(N2C(=O)CCC(C(=O)NCc3cccnc3)C2c2ccc(OC)c(OC)c2)cc1 (centres undefined)	-4.2	-0.7	9.3	-1.1	-2.3	106.0
CCCC(=O)NC(=S)Nc1ccc(NC(=O)c2cccs2)cc1	1.4	1.1	20.1	7.1	-2.9	92.9
CCCCC(=O)NC(c1cccs1)c1cc(Cl)c2cccnc2c1O (centres undefined)	?	34.3*	?	-0.8	-1.2	123.2
CCOc1ccc(NC(=O)CN(C)C(=O)c2ccc(COc3ccccc3)o2)cc1OCC	0.8	1.5	14.0	-4.1	3.2	104.3
COc1ccc(C2CC(c3cccs3)=NN2C(=O)CCl)cc1OC (centres undefined)	61.7*	0.6	-5.5	-35.4	-3.1	90.0
Cc1nn(-c2ccccc2)c(C)c1/C=N\N1CCN(c2ccc(Cl)cc2)CC1	21.7	0.5	4.7	25.1*	3.6	116.4
COc1ccc(-c2cc(C)no2)cc1S(=O)(=O)NCc1cccc(C)c1	-17.7	1.2	26.7	35.6*	-1.4	87.6
CC(c1nnnn1C(C)(C)C)N(Cc1cccnc1)Cc1ccccc1Cl (centres undefined)	65.9*	-0.4	19.3	1.9	-1.9	105.1
O=[N+]([O-])c1ccc(/C=N/NC(=S)Nc2ccccc2)o1	40.7	-0.1	?	-17.9	-4.2	108.0
CCOc1ccc(S(=O)(=O)N2CCCC(C(=O)NCc3ccncc3)C2)cc1Cl (centres undefined)	11.3	0.6	17.9	1.1	-4.1	91.9
N=c1n(CCN2CCCCC2)c2ccccc2n1CC(O)c1ccc(Cl)c(Cl)c1 (centres undefined)	59.3*	0.3	3.1	9.4	4.3	84.8
CC1CCC(NC(=O)CSc2nncn2C)CC1 (centres undefined)	·	·	·	23.2*	-0.5	99.0
COc1cc(C(=O)NCCC(C)C)ccc1OCc1ccc(Cl)cc1Cl	69.9*	-0.3	16.2	6.0	-0.3	108.2
N#CC1C(=O)c2ccccc2C1c1ccccc1 (centres undefined)	·	·	·	23.5	0.0	·
O=C(O)c1cccc(N2C(=O)C=CC2=O)c1	·	·	·	-4.0	1.1	·
Cc1cccc(-n2cc(CN(C)Cc3nccn3C)c(-c3cccc(F)c3)n2)c1	65.2*	0.0	11.9	7.8	0.2	78.7
CC1(c2ccccc2)CC(C)(C)N(C(=O)C2CCCO2)c2ccccc21 (centres undefined)	10.4	-0.2	3.6	1.2	-0.3	87.4

Source: PubChem
